In the EternaBench riboswitch data:

Test system: MS2 coat protein
Assay: apparent Kd, MS2 coat protein; higher = weaker binding; RNA-MaP array; FMN 200 µM where present
Procedure, shortened: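 On Illumina sequencing-chip clusters, designs were transcribed by stalled E. coli RNA polymerase and titrated with SNAP-549-labelled MS2 coat protein (0.7 or 1.5 nM, doubling to 3 µM), without and then with constant ligand, in 100 mM Tris-HCl pH 7.5, 80 mM KCl, 4 mM MgCl2, BSA, DTT, yeast tRNA and Tween-20. Apparent Kd is the median of filtered per-cluster curve fits to green signal normalised to red-channel RNA signal and control-cluster median Fmax.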

[1] = designed as: ON switch for flavin mononucleotide, no ligand
[2] = ligand present: flavin mononucleotide, designed as: ON switch for flavin mononucleotide
[3] = designed as: OFF switch for flavin mononucleotide, no ligand
[4] = ligand present: flavin mononucleotide, designed as: OFF switch for flavin mononucleotide

AUUAUACAUGAGGAUCACCCAUGUAAUUAAUCUAGUAAGAUCUAGGAUAUCAGCUCGUUUAGAGCUGAGAAGGAGAUCACAUGU
apparent Kd [1]: 53.5 nM | apparent Kd [2]: 21 nM

GUCAUUAAACAGAAGGUGUUGUACAUGAGGAUCACCCAUGUUUAUCUAAUUAAAUUUGUAAUUAACAAGGAUAUGUACUAAUCG
apparent Kd [1]: 231 nM | apparent Kd [2]: 131 nM

GCACGGAUGGUAGGAUAUCAUUGCGAUUAGCUAUGAGAAGGACCACAUGAGGAUCACCCAUGUCCUCUAAUUAGCCUUCCGUGC
apparent Kd [3]: 179 nM | apparent Kd [4]: 297 nM

AUCACCUCGUCAGGAUAUACGUCACUGCGUCAGCAGUGUGGUAAGAUCACAUGAGGAUCACCCAUGUAGAAGGGACGAGCUGAU
apparent Kd [3]: 14.7 nM | apparent Kd [4]: 268 nM

AUAAUUUUAUUUUUCCCAAGAAUCAGAAGGCAUUACAUGAGGAUCACCCAUGUUUUGGAUAGUAAUGAGGAUAUGAUAUGGUUA
apparent Kd [3]: 10.2 nM | apparent Kd [4]: 23.5 nM

GAUCCUUCUGUUAGGAUAUGCUACGGGCUUCCGCUGCAGAAGGAACAUGAGGAUCACCCAUGUCAAAUAAAAUC
apparent Kd [3]: 20.1 nM | apparent Kd [4]: 80.2 nM

GCUGACGAUGUAGGAUAUCUCGACGAUAAGUCGAGAGAAGGACAUGAGGAUCACCCAUGUAUCUCAACGUCAGCGAGGAAACUC
apparent Kd [3]: 16.4 nM | apparent Kd [4]: 20.4 nM

GGAUCGAGUGUGAGGAUAUGCUGGUCCUUGGAUCAGCAGAAGGCACAUGAGGAUCACCCAUGUGAAUACGGUCC
apparent Kd [3]: 24 nM | apparent Kd [4]: 165 nM

GUGGCUAGUGCAGGAUAUUGGCGCGUGUAGUGUCGAGAAGGGCACAUGAGGAUCACCCAUGUGAUCAAUCACUGCUAAGGCCGC
apparent Kd [3]: 7.04 nM | apparent Kd [4]: 7.31 nM

AAGUUUGUACGAGGAUAUCAAUUGUUUCUAAAUUCAACAUGAGGAUCACCCAUGUAACAAUGGAGUGAGAAGGCGUGUGGGCAA
apparent Kd [1]: 214 nM | apparent Kd [2]: 203 nM

AUCGUGUUAGGAUAUACACGACGCUGGGUAGCUAGCGGAGGGUAGAAGGGACAUGAGGAUCACCCAUGUUCGGG
apparent Kd [3]: 157 nM | apparent Kd [4]: 282 nM

GGAUUACAUGAGGAUCACCCAUGUGAGGAUAUCGAUGUCCUCAAUCAAGUGCGGGACUCGAGAAGGCACUUGGA
apparent Kd [3]: 70.3 nM | apparent Kd [4]: 30.9 nM

ACAUGAGGAUCACCCAUGUUGAUAGUAGAAGGGACAGAGAAGAAGAAACAUGAGGAUCACCCAUGUCAGGAUAUGCGAAUUGGA
apparent Kd [1]: 36.4 nM | apparent Kd [2]: 33.6 nM

AGCAUGCUAGGAUAUACGAAACAUUAGGGUUCUUUGUAUAAACAUGAGGAUCACCCAUGUAGAAGGAGCGUGCA
apparent Kd [3]: 46.1 nM | apparent Kd [4]: 169 nM

CGCUAUGACAUAGGAUAUUGGUACAUGAGGAUCACCCAUGUCAACCUUUAAGCAAAAUUUGUUGACAAGAAGGAUGUGGUAGCG
apparent Kd [1]: 11 nM | apparent Kd [2]: 7.71 nM

AGAUCUACAGGAUAUACAUGAAAGAUCAUCAUGACCCUUCAACAUGAGGAUCACCCAUGUAGAAGGGUAGAUCA
apparent Kd [3]: 27.7 nM | apparent Kd [4]: 13.5 nM

CGCUGUCAUGCAGGAUAUGCAUUGGAUUACAAUGCAGAAGGGCGAUUACAUGAGGAUCACCCAUGUGUAGACAGUGAACAAGAG
apparent Kd [1]: 124 nM | apparent Kd [2]: 11.4 nM

UGAUCAAAUGUCAGGAUAUGCUGUUGGAAACAACAGCAGAAGGGACAUGAGGAUCACCCAUGUCUUGUCGAUUU
apparent Kd [3]: 21.4 nM | apparent Kd [4]: 112 nM

GUCCUUUCUGAGGAUAUUAUCUGGUUCGAUUGAUAAGAAGGCAGUACAUGAGGAUCACCCAUGUGGGUCGUUUG
apparent Kd [3]: 37.3 nM | apparent Kd [4]: 244 nM

GGCGGAGACGUUAACAUGAGGAUCACCCAUGUCGAAGGAGAUGAGGAUAUCGCAUACGAUGUAUGUGAGAAGGCAUGGUCUGCC
apparent Kd [1]: 30 nM | apparent Kd [2]: 10.6 nM

UUUAUUAGUUAGAAGGCUUGAUGAAUUACAAUAGACAUGAGGAUCACCCAUGUGUAUUCAUGUCAAGAGGAUAUAGUCAUAUAU
apparent Kd [1]: 13.7 nM | apparent Kd [2]: 6.54 nM

GUGCGAGCCACAGGAUAUCUACAGAUUUAUCGUAGAGAAGGGUGACCUCGUGCACCACAUGAGGAUCACCCAUGUAACUAGGCG
apparent Kd [1]: 19.6 nM | apparent Kd [2]: 36.3 nM

GAGCGAAAGCUCAAUGUCGAUAGCAGAAGGACAUGUAAAAUCAUGAAAACAUGAGGAUCACCCAUGUAGGAUAUGCUAUCGACU
apparent Kd [3]: 23 nM | apparent Kd [4]: 371 nM

CUGGAAUACAGACAUGAGGAUCACCCAUGUUUAAGGGAGGCACAGGAUAUGUCGACGCACCAUAGACAGAAGGGUGACUUGCUU
apparent Kd [1]: 47.8 nM | apparent Kd [2]: 20.3 nM

AUAAGCUCGUCAGGAUAUACAACACUGUGUAAGCAGUGUGGUAUGAUCACAUGAGGAUCACCCAUGUAGAAGGGACGAGCUUAU
apparent Kd [3]: 6.33 nM | apparent Kd [4]: 43.4 nM

GUCAGCUCGUGAGGAUAUACAACACUGCUUCGGCAGUGUAUUAAGAUAACAUGAGGAUCACCCAUGUAGAAGGCACGAGCUGAU
apparent Kd [3]: 5.58 nM | apparent Kd [4]: 8.48 nM

CGACAGUCAGGAUAUGCAAAAAAAAAAAAAAAAAAAAAAAAGCAGAAGGGACAUGAGGAUCACCCAUGUCGUCG
apparent Kd [3]: 59.5 nM | apparent Kd [4]: 45.2 nM

GCAGGAUAAGUGAGGAUAUACCUAUGGAUACAUAGGUAGAAGGUACAUGAGGAUCACCCAUGUUCCUUACCUGC
apparent Kd [3]: 11.9 nM | apparent Kd [4]: 13.4 nM

GCCCAACAUGAGGAUCACCCAUGUAAGGAUAUUGGAUGUGUGUGGAAACAUAUAUAAACGAGAAGGUACAGGGC
apparent Kd [3]: 38.4 nM | apparent Kd [4]: 28.9 nM

ACAUGAGGAUCACCCAUGUACAUGGGUUUAAUUGUGUGUUACGAGGAUAUGUAUUUGAAUUUACAACAGAAGGUGUAUUACUGU
apparent Kd [3]: 811 nM | apparent Kd [4]: 610 nM

AGUAACAUGCUCAACAUGAGGAUCACCCAUGUACUCUCUUGUAAGGAUAUACAAUCGUAUUGAUAGUAGAAGGUACCAAUUAAG
apparent Kd [1]: 52.7 nM | apparent Kd [2]: 51.9 nM

AGGAGACAUGAGGAUCACCCAUGUGCACGUGGAGGAGGAUAUGCUAGUAGAAGAUAGAAAGCAGAAGGCCUAAGAA
apparent Kd [1]: 69.2 nM | apparent Kd [2]: 80.5 nM

CGCUAGGAUGGGUCUAAUGGACCUCAGGAUAUGCUUGUACAUGAGGAUCACCCAUGUAACAUUGUGCAGAAGGGAGGAUCCACG
apparent Kd [1]: 8.82 nM | apparent Kd [2]: 4.57 nM

AACCUAAAACAGAAGGCCAGCUACAUGAGGAUCACCCAUGUCGAAUCAUGGAGGAUAUGUUGUAAUUUACUCGCAGAUGAGUGC
apparent Kd [2]: 5.92 nM

UGAUAGGACAGAGGAUAUACAGAUAGGAUCUACUAUCAAACAAUCCUCACAUGAGGAUCACCCAUGUAGAAGGCUGUCCUAUCU
apparent Kd [3]: 106 nM | apparent Kd [4]: 888 nM

CAAAGGUGAGGAUAUGCAUAACUAUGACGAAAGUCAUAAACACAUGAGGAUCACCCAUGUAGAAGGCACCACAA
apparent Kd [3]: 23.9 nM | apparent Kd [4]: 18.3 nM

AGCUAGUCAGGAUAUACGUACAUGUCAUUAGACGUGAAGGGACAUGAGGAUCACCCAUGUAGAAGGGACUAGCU
apparent Kd [3]: 37.6 nM | apparent Kd [4]: 139 nM

AAGCUUGAUCCUCGUGUAUACAUGAGGAUCACCCAUGUGACGCAGGAUAUAGGCGUGUUAGUAGCCUAGAAGGGCGAGCAGCGA
apparent Kd [3]: 128 nM | apparent Kd [4]: 73.5 nM

CAGUACUGAGGAUAUACAUGAGGAUCACCCAUGUGUUCCAGCUAGGAAGCUAGCAAAAGUAGAAGGCAGUACUG
apparent Kd [3]: 26.2 nM | apparent Kd [4]: 276 nM

AAGAGGUGAGGAUAUCGAAGAAGAAGAAGAAGAAGAAGAAACGAGAAGGCACAUGAGGAUCACCCAUGUAAGAA
apparent Kd [3]: 22.5 nM | apparent Kd [4]: 19.9 nM

UGUGUGAGACAGGAUAUGCCGGAUGAAUUGCUGGUAGAAGGGUCUACAUGAGGAUCACCCAUGUGGCCGGUUGG
apparent Kd [3]: 16.8 nM | apparent Kd [4]: 24.8 nM

UGGUAACAUGAGGAUCACCCAUGUCAGGAUAUCAGGAAGAGGAGAGGAGAGGAGAAGAUGAGAAGGGACUAUAU
apparent Kd [3]: 27.2 nM | apparent Kd [4]: 21.9 nM

UCGGCCGCCGUGAGGAUAUGCCCGCGCGCCCGCGGGCAGAAGGCACAUGAGGAUCACCCAUGUCCCGCGGCACU
apparent Kd [3]: 15.4 nM | apparent Kd [4]: 27.4 nM

UGUUGUAUUACAGGAUAUCUAGUAAUUUUAUUUAGAGAAGGGUAUUCACAUGAGGAUCACCCAUGUAUAUACGAGGAAGUUGUG
apparent Kd [1]: 37 nM | apparent Kd [2]: 39.7 nM

AGCUGUGGCAGAGGAUAUACUACUAUAAUCCAUUGCAAAUAGCGAUGGACAUGAGGAUCACCCAUGUAGAAGGCUGUCACAGCA
apparent Kd [3]: 45.6 nM | apparent Kd [4]: 176 nM

UACGCCUAGGAGAAGGGCCCACUAUAGGGUAAAUGCUGUUCUCACAUGAGGAUCACCCAUGUGCGGCAGGAUAUCCACGCGUAC
apparent Kd [3]: 8.25 nM | apparent Kd [4]: 39 nM

GCAUCCCAUGUCAGGAUAUGCUGUACCUUGGUACAGCAGAAGGGACAUGAGGAUCACCCAUGUGCCUAGGAUGC
apparent Kd [3]: 51.2 nM | apparent Kd [4]: 438 nM

CAGGUCUGAGGAUAUCCAUCUUCAUACAUGAGGAUCACCCAUGUUUACCUUUGGGUUUUUGGAGAAGGCAGUUUUU
apparent Kd [3]: 188 nM | apparent Kd [4]: 243 nM

GUAGGACAUGAGGAUCACCCAUGUGGGAGGGAACGAGGAUAUGUGAAAGGAUUGAAGAGGACAGAAGGCGUGGAGG
apparent Kd [1]: 44.4 nM | apparent Kd [2]: 35.3 nM

AAAUAGCGAGGAUAUACAUGAGGAUCACCCAUGUGGACUGAUGUAGCAUGUUUCAGUGGUAGAAGGUGCUCAAA
apparent Kd [3]: 112 nM | apparent Kd [4]: 100 nM

AAAUUGGUAGAGGAUAUCGGAUAGGAUUUAUUGCGAGAAGGCUGCACAUGAGGAUCACCCAUGUUCUGUUGGGA
apparent Kd [3]: 201 nM | apparent Kd [4]: 280 nM

GUGUACAGAGGAUAUACAUGAGCAUGGAAACAUGCAACUUCACAUGAGGAUCACCCAUGUAGAAGGCUGUACAC
apparent Kd [3]: 25.1 nM | apparent Kd [4]: 111 nM

UAGAAUCGAGGAUAUACAUGAGGAUCACCCAUGUGUUGCCGCGUGAUGUGUUUGUCAGGUAGAAGGCGAUUAUA
apparent Kd [3]: 64.4 nM | apparent Kd [4]: 266 nM

UAUAUAUAGUAAGGAUAUAUAUUUUUUUUUUAAAUAGAAGGUACAGACAUGAGGAUCACCCAUGUUAUAAUAUGGACAUGUGGA
apparent Kd [3]: 99 nM | apparent Kd [4]: 136 nM

AGAUGGUGAUGUUAUCUUCGUCGGACAUGAGGAUCACCCAUGUAGGAUAUGCUACUAAAAUAGUAGCAGAAGGACAUGUAUCUU
apparent Kd [3]: 104 nM | apparent Kd [4]: 1030 nM

GUAGCUAUCGGAGGAUAUUCAUGAUACAUGAGGAUCACCCAUGUUAAAGUGGGAGAAGGCCGAUAGCUACAAGAGCGAAAGCUC
apparent Kd [1]: 44.8 nM | apparent Kd [2]: 6.87 nM
